Data: ChEMBL document CHEMBL4190332, “Design and Optimization of Benzopiperazines as Potent Inhibitors of BET Bromodomains” (ACS Med Chem Lett, 2017)

Columns and labels:
[1] = target: T1, Bromodomain-containing protein 4 (Homo sapiens, UniProt O60885); test: Inhibition of His-epitope tagged BRD4 bromodomain 1 (44 to 168 residues) (unknown origin) using biotinylated K5,8,12,16 tetra-acetylated histone H4 (1 to 20 residues) peptide as substrate measured after 1 hr by Alphascreen assay
In short: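 Binding to the isolated BRD4 first bromodomain was measured by AlphaScreen. Each IC50 is the mean of at least two separate assay runs.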

[2] = test system: MV4-11; test: Growth inhibition of human MV411 cells after 72 hrs by Celltiter-Glo luminescent cell viability assay; format: functional; conditions: MV4-11, 72 h
In short: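 Anti-proliferative activity was tested in MV-4-11 cells. Each GI50 is the mean of at least two separate assay runs.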

[3] = Drug uptake in po dosed mouse plasma; format: ADME, organism-based; conditions: in vivo
[4] = Stability in mouse liver microsomes assessed as parent compound remaining after 30 mins; format: ADME, microsome; conditions: read-out: Stability
In short: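 Compound was incubated with mouse liver microsomes for 30 minutes. The read-out was the percent of compound remaining.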

[5] = Half life in mouse plasma; format: ADME, cell-free
In short: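 Compound stability in mouse plasma, expressed as a half-life.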

[6] = Chemical stability of the compound in acid; format: physicochemical
[7] = test system: Mus musculus; test: Reduction in MYC mRNA level in tumor of athymic Hsd:Foxn1nu mouse xenografted with human MV411 cells at 12.5 mg/kg, po administered as single dose measured after 4 hrs by qRT-PCR analysis relative to control; format: functional
In short: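 Athymic nude mice bearing MV-4-11 xenografts received a single oral dose of 12.5 mg/kg. Tumor MYC levels were compared with those of vehicle-treated mice.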

[8] = Drug uptake in athymic Hsd:Foxn1nu mouse plasma assessed as unbound fraction at 5 mg/kg, po administered as single dose by mass spectrometric analysis; format: ADME, organism-based; conditions: in vivo
[9] = Toxicity in po dosed athymic Hsd:Foxn1nu mouse administered twice daily for 5 days; format: organism-based; conditions: in vivo
In short: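 Tolerability study in athymic nude mice given repeat oral doses twice daily for five days. The value reported is the estimated maximum tolerated dose.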

[10] = test system: MV4-11; test: Antitumor activity against human MV411 cells xenografted in athymic Hsd:Foxn1nu mouse assessed as tumor growth inhibition at 12.5 mg/kg, po administered twice daily for 20 days measured weekly twice during compound dosing relative to control; format: functional; conditions: MV4-11, po, 480 h, read-out: TGI
[11] = target: T1, Bromodomain-containing protein 4; test: Inhibition of BRD4 in human MV411 cells assessed as reduction in MYC mRNA expression; format: cell-based

CC(=O)N1c2ccc(-c3cnn(C4CNC4)c3)cc2N(C(=O)C2CC2)C[C@@H]1C
IC50 [1]: 60 nM
GI50 [2]: 270 nM
Drug uptake [3]: Not Active
remaining at 0.5 h [4]: 100%
half-life [5]: > 24 min

CNC(=O)c1cccc(-c2ccc3c(c2)N(C(=O)c2ccco2)C[C@H](C)N3C(C)=O)c1
IC50 [1]: 790 nM
GI50 [2]: 770 nM

CC(=O)N1c2ccc(-c3ccc(S(C)(=O)=O)cc3)cc2N(C(=O)c2ccco2)C[C@@H]1C
IC50 [1]: 1600 nM
GI50 [2]: 400 nM

CC(=O)N1c2ccc(-c3cnn(C(C)C)c3)cc2N(C(=O)C2CC2)C[C@@H]1C
IC50 [1]: 420 nM
GI50 [2]: 580 nM
remaining at 0.5 h [4]: 24%

CC(=O)N1c2ccccc2N(C(=O)CC(C)C)C[C@@H]1C
IC50 [1]: > 50000 nM

CC(=O)N1c2ccc(-c3ccccc3)cc2N(C(=O)c2ccco2)C[C@@H]1C
IC50 [1]: 1600 nM
GI50 [2]: 350 nM

CC(=O)N1c2ccccc2N(C(=O)c2ccco2)C[C@@H]1C
IC50 [1]: 14000 nM

CC(=O)N1c2ccc(-c3ccc(C(=O)N4CCNCC4)cc3)cc2N(C(=O)C2CC2)C[C@@H]1C
IC50 [1]: 380 nM
GI50 [2]: 120 nM
remaining at 0.5 h [4]: 100%
half-life [5]: 3 min

COC(=O)N1c2ccc(-c3ccc(S(C)(=O)=O)cc3)cc2N(C(=O)c2ccco2)C[C@@H]1C
IC50 [1]: 650 nM
GI50 [2]: 320 nM
remaining at 0.5 h [4]: 14%
half-life [5]: 22 min

CC(=O)N1c2ccc(-c3ccc(S(C)(=O)=O)cc3)cc2N(C(=O)OC(C)C)C[C@@H]1C
IC50 [1]: 260 nM
GI50 [2]: 350 nM
remaining at 0.5 h [4]: 99%
half-life [5]: 6 min

CC(=O)N1c2ccc(-c3cnn(C4COC4)c3)cc2N(C(=O)C2CC2)C[C@@H]1C
IC50 [1]: 370 nM
GI50 [2]: 440 nM
remaining at 0.5 h [4]: 100%
half-life [5]: > 24 min
Stability [6]: Unstable

CC(=O)N1c2ccccc2N(C(=O)C2CCCC2)C[C@@H]1C
IC50 [1]: 43000 nM

CCC(=O)N1c2ccc(-c3ccc(S(C)(=O)=O)cc3)cc2N(C(=O)c2ccco2)C[C@@H]1C
IC50 [1]: 1400 nM
GI50 [2]: 550 nM
remaining at 0.5 h [4]: 11%
half-life [5]: 18 min

CC(=O)N1c2ccccc2N(C(=O)c2ccccc2)C[C@@H]1C
IC50 [1]: > 50000 nM

C[C@H]1CN(C(=O)c2ccco2)c2cc(-c3ccc(S(C)(=O)=O)cc3)ccc2N1C(=O)C1CC1
IC50 [1]: 760 nM
GI50 [2]: 280 nM
remaining at 0.5 h [4]: 19%
half-life [5]: > 24 min

CC(=O)N1c2ccc(-c3ccc(N4CCS(=O)(=O)CC4)cc3)cc2N(C(=O)C2CC2)C[C@@H]1C
IC50 [1]: 100 nM
fold change (FC) [7]: 0.2
GI50 [2]: 220 nM
Drug uptake(free) [8]: Not Active
MTD at 120 h [9]: 12.5 mg/kg
inhibition in vivo at 12.5 mg/kg [10]: 100%
remaining at 0.5 h [4]: 95%
half-life [5]: > 24 min
IC50 [11]: 460 nM

CC(=O)N1c2ccc(-c3ccc(S(C)(=O)=O)cc3)cc2N(C(=O)C2CC2)C[C@@H]1C
IC50 [1]: 1700 nM
GI50 [2]: 830 nM
remaining at 0.5 h [4]: 100%
half-life [5]: > 24 min

CC(=O)N1c2ccc(-c3cnn(C)c3)cc2N(C(=O)c2ccco2)C[C@@H]1C
IC50 [1]: 380 nM
GI50 [2]: 210 nM

C[C@H]1CN(C(=O)c2ccco2)c2cc(-c3ccc(S(C)(=O)=O)cc3)ccc2N1C=O
IC50 [1]: > 25000 nM
